Screening data as filed in PubChem.
dFosB act – mouse delta FosB homodimer activation; P13346; purified delta FosB, TAMRA-CDK5 oligo fluorescence polarization; percent of positive-control signal above neutral wells; activation, % at 25 µM; 0.99% of 340,000 active; AID 493131;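 active = mean activation above about 17%, with every replicate also reaching it, limit read from the data, passing the limit was not always enough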
Target sequence (P13346 whole entry, looked up): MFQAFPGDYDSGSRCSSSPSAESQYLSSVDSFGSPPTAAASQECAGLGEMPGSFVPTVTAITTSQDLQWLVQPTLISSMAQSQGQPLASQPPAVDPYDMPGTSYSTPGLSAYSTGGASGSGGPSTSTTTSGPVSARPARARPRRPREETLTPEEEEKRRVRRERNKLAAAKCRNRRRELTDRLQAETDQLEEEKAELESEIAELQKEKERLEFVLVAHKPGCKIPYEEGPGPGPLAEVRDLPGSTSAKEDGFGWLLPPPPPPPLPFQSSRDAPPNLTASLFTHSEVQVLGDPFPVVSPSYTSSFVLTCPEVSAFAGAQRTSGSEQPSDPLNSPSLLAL
PvdQ acylase – blocks Pseudomonas aeruginosa PvdQ acylase activity; 0.063% of 340,000 active; inhibition, % at 10 µM; purified PvdQ acylase, fluorescence plate reader; in the data active = inhibition above about 30%, passing the limit was not always enough
RAD54 inh – inhibitors of human RAD54 branch migration. RAD54 Holliday junction branch migration, FAM/BHQ fluorescence. inhibition, % at 10.4 µM. 0.14% of 360,000 active. AID 602329;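 active = mean normalized replicate activity at least 40 and at least half of replicates scoring 40 or more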;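 note: inhibitors cause a drop in the FAM fluorescence signal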
SR-BI DiI inh – mouse SR-BI HDL lipid transfer inhibition; inhibition, % at 12.5 µM; 0.96% of 320,000 active; ldlA[mSR-BI] CHO cells, DiI-HDL uptake fluorescence, 3 h; AID 488896; Q61009;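 active = mean replicate inhibition of at least 70% and a set share of replicates each scoring 70 or more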
SR-BI uptake up – SR-BI HDL lipid transfer activation. activation, % at 12.5 µM. AID 504775. 0.096% of 320,000 active. CHO ldlA[mSR-BI] cells, DiI-HDL uptake fluorescence, 3 h; 100 = double the neutral-control signal;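 active = mean replicate activation of at least 60% and every replicate at or above 60%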
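Material: SR-BI-overexpressing, LDLR-lacking CHO cells; schedule: compound exposure 3 h, 37 °C; reagent: DiI-labelled HDL at 10 µg/mL final; technique: bottom-read fluorescence, 550/595 nm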
S100A4 inh HTS – blocks human S100A4 binding to myosin IIA peptide; inhibition, % at 10.7 µM; S100A4/TAMRA-MyoIIA peptide fluorescence polarization; P26447; 0.14% of 360,000 active;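 active = mean inhibition of at least 70% across replicates, with every replicate also reaching that level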
Target sequence (P26447 whole entry, looked up): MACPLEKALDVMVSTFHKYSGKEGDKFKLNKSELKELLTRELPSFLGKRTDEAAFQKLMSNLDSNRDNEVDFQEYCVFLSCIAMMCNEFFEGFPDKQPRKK
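Assay system: human S100A4 monomer with TAMRA-labelled myosin IIA peptide / Buffer or medium: Calcium-containing HEPES buffer, pH 7.2 / Reagent: TAMRA-labelled myosin IIA heavy-chain peptide probe, 5 nM / Compound: one dose per compound / Timing: polarization read 5 min after assay mix addition, stable 5–60 min / Benchmarks: neutral control DMSO, positive control TFP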
Large screens that a line does not name were inactive. Shown are actives, neighbours in structure and some others; about 1.6% of the full set was active somewhere.

COC(=O)c1cc2c(ccn2-c2ccc(F)cc2)n1Cc1ccc(OC)cc1	none (no result: RAD54 inh, S100A4 inh HTS)
N/C(=N\N=C/c1ccc(Br)cc1)N/N=C\c1ccc(Br)cc1	none
CCCC#Cc1ccc([C@H]2[C@H]3CN(S(=O)(=O)Cc4ccccc4)CC(=O)N3[C@H]2CO)cc1	none (no result: dFosB act, PvdQ acylase, RAD54 inh, SR-BI DiI inh, SR-BI uptake up)
CN(Cc1ccccc1)C(=O)c1cccc(NC(=O)Cc2ccc(NC(=O)C3CCCN(C(=O)C4CCCCC4)C3)cc2)c1 (centres undefined)	SR-BI DiI inh 75
O=C(Nc1cc(F)ccc1F)N1CC(=O)N2[C@H](CO)[C@H](c3ccc(-c4cccnc4)cc3)[C@H]2C1	none (no result: dFosB act, PvdQ acylase, RAD54 inh, SR-BI DiI inh, SR-BI uptake up)
CC=Cc1ccc2n(c1=O)C[C@H]1[C@H](CO)[C@@H](C(=O)Nc3ccc(-c4ccccc4)cc3)N(CC)[C@@H]21 (mixture of isomers)	none (no result: dFosB act, PvdQ acylase, SR-BI DiI inh, SR-BI uptake up)
Cc1cc(-c2ccccc2)nc(N/N=C/c2ccccc2)n1	SR-BI DiI inh 72
Clc1ccc(-c2nnc(-c3ccco3)o2)cc1	PvdQ acylase 58 (no result: S100A4 inh HTS)
CN1C(=O)c2cc(NC(=O)C3CCCCC3)ccc2OC[C@@H]2O[C@@H](CC(=O)NCC3CCCCC3)CC[C@H]21	none (no result: dFosB act, PvdQ acylase, RAD54 inh, SR-BI DiI inh, SR-BI uptake up)
O=C(N/N=C/c1ccc([N+](=O)[O-])o1)c1cn(-c2ccccc2)nc1-c1ccc(Cl)cc1	SR-BI DiI inh 112
Cc1noc(C)c1S(=O)(=O)N(C)C[C@H]1OCCCC[C@@H](C)Oc2ccc(NS(=O)(=O)c3cccs3)cc2C(=O)N([C@@H](C)CO)C[C@H]1C	none (no result: dFosB act, PvdQ acylase, SR-BI DiI inh, SR-BI uptake up)
C[C@H]1CN([C@@H](C)CO)C(=O)Cc2cc(NC(=O)CCC(F)(F)F)ccc2O[C@@H]1CN(C)C	S100A4 inh HTS 108 (no result: dFosB act, PvdQ acylase, SR-BI DiI inh, SR-BI uptake up)
CC(C)Oc1ccc(Nc2ncnc3ccccc23)cc1	PvdQ acylase 31 (no result: RAD54 inh)
Brc1ccc2nc(-c3c[nH]c4ccccc34)cn2c1	SR-BI DiI inh 84
O=C1CC(SC(=Nc2ccccc2)Nc2ccccc2)C(=O)N1c1cccc2ccccc12 (centres undefined)	SR-BI DiI inh 93 (no result: S100A4 inh HTS)
CCc1cc2c(=O)c(-c3ccc4c(c3)OCO4)coc2c(CN(C)C)c1O	SR-BI DiI inh 79
O=C(C[C@@H]1CC[C@@H](NC(=O)Nc2ccc(C(F)(F)F)cc2)[C@H](CO)O1)NCc1cc(F)cc(F)c1	none (no result: dFosB act, PvdQ acylase, SR-BI DiI inh, SR-BI uptake up)
O=C(Nc1ccc(-c2cn3c(n2)SCC3)cc1)c1ccc2ccccc2n1	none (no result: RAD54 inh)
Cc1cc(-c2ccccc2)nc(N/N=C/c2ccc(N(C)C)cc2)n1	none (no result: RAD54 inh)
CS(=O)(=O)N1CCC2CC1c1cc(-c3ccccc3)ccc12 (centres undefined)	none
COc1cccc(C=C2SC(=S)N(Cc3ccco3)C2=O)c1OC	none (no result: dFosB act, PvdQ acylase, RAD54 inh, SR-BI DiI inh, SR-BI uptake up)
Cc1cc(Br)c(OCc2ccc(C(=O)N/N=C3\CC4CC=CC34)cc2)c(Br)c1 (centres undefined)	SR-BI DiI inh 84 (no result: RAD54 inh, S100A4 inh HTS)
C[C@@H]1CCCCO[C@H](CN(C)CC2CCCCC2)[C@H](C)CN([C@H](C)CO)C(=O)c2cc(NC(=O)Cc3ccccc3)ccc2O1	none (no result: dFosB act, PvdQ acylase, SR-BI DiI inh, SR-BI uptake up)
COc1ccc(-c2c(-c3cc(OC)cc(OC)c3)n(C)c3ccc(-c4ccc5[nH]ccc5c4)cc23)cc1	SR-BI DiI inh 76
COc1ccccc1C#Cc1ccc2c(c1)[C@@H]1[C@@H](CCN1S(=O)(=O)c1ccc(F)cc1)[C@@H](CO)N2	none (no result: dFosB act, PvdQ acylase, RAD54 inh, SR-BI DiI inh, SR-BI uptake up)
COc1ccc(C2=NOC(C(=O)N3CCCc4ccccc43)C2)cc1 (centres undefined)	none (no result: S100A4 inh HTS)
COc1ccc(OC)c2c1sc(=NC(=O)c1cccc(N3C(=O)CCC3=O)c1)n2C	SR-BI DiI inh 77
Nc1nc(N)c(-c2cccc(C(F)(F)F)c2)c(Cc2cccc(C(F)(F)F)c2)n1	dFosB act 16 (no result: RAD54 inh)
COc1cccc2sc(Nc3nc4ccc(NC(C)=O)cc4s3)nc12	dFosB act 35 (no result: RAD54 inh)
N/C(=N\N=Cc1ccc2c(c1)OCO2)NN=Cc1ccc2c(c1)OCO2	dFosB act 42
CCN1CCN(c2c(/C=C3\SC(=S)N(Cc4ccco4)C3=O)c(C)c(C#N)c(=O)n2C)CC1	dFosB act 56 (no result: RAD54 inh)
O=C(N/N=C/c1ccc([N+](=O)[O-])o1)c1cn(-c2ccccc2)nc1-c1ccccc1	SR-BI DiI inh 84 (no result: RAD54 inh)
